Laboratory results: ChEMBL document CHEMBL1125489, “Antitumor agents. 134. New shiraiachrome-A- and calphostin-C-related perylene derivatives as cytotoxic and antiviral agents and inhibitors of protein kinase C” (1992)
In brackets after ≈: the same amount, converted by molar mass. Several values for one entry are separate records, joined by “and”; a condition that tells them apart may be missing. Identical values can stand only once. Activity calls are given as the source filed them. No cut-off for these calls is given here.

Columns and labels:
[1] = target: T1, Protein kinase C (PKC) (Homo sapiens) (UniProt O94806+P41743+P17252+P05129+Q05655+P05771+Q05513+Q02156+P24723+Q15139+Q04759); assay: Inhibition of protein kinase C(PKC); format: protein assay
Procedure, shortened: (§1)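 Compound added in DMSO, with DMSO-only controls. Reaction started with PKC (1 μg/mL) and stopped with ice-cold TCA plus BSA. Precipitate collected on GF/C filters and counted by β scintillation.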

[2] = system: KB 3-1; assay: Cytotoxic concentration against KB tumor cells.; format: functional; conditions: Homo sapiens, KB 3-1, read-out: ED50
Procedure, shortened: (§2)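 Tumor cells exposed 3 days to drug at 0.1, 1 and 10 μg/mL. ED50 is the concentration giving 50% reduction in cell number, estimated from the degree of inhibition at these three concentrations.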

[3] = Cytotoxic concentration against RPMI-7951 tumor cells.; format: functional; conditions: Homo sapiens, read-out: ED50 (the source's name); procedure, shortened: as §2
[4] = target: T1, Protein kinase C (PKC) (Homo sapiens); assay: Inhibition of protein kinase C(PKC), maximal conc 40 uM; format: protein assay; procedure, shortened: as §1
[5] = target: Protein kinase C, PKC; classical/novel (Homo sapiens) (UniProt O94806+P17252+P05129+Q05655+P05771+Q02156+P24723+Q15139+Q04759); assay: Inhibition of protein kinase C(PKC), inhibition of phorbol binding by 80-100% at 38 uM; format: protein assay
[6] = system: HCT-8; assay: Cytotoxic concentration against HCT-8 tumor cells.; format: functional; conditions: Homo sapiens, read-out: ED50 (the source's name); procedure, shortened: as §2
[7] = system: A549; assay: Cytotoxic concentration against A-549 tumor cells.; format: functional; conditions: Homo sapiens, read-out: ED50 (the source's name); procedure, shortened: as §2
[8] = system: P388; assay: Cytotoxic concentration against P388 tumor cells.; format: functional; conditions: Mus musculus, read-out: ED50 (the source's name); procedure, shortened: as §2
[9] = Cytotoxic concentration against TE-671 tumor cells.; format: functional; conditions: Homo sapiens, read-out: ED50 (the source's name); procedure, shortened: as §2
[10] = system: Vero; assay: Antiviral activity against HSV-2 in vero cells; format: functional; conditions: Chlorocebus sabaeus, read-out: ED50
Procedure, shortened: (§3)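 Confluent Vero cells infected at 3 PFU/cell with HSV-1 (Kos) or HSV-2 (333) in RPMI-1640 with 2% FCS. Drugs added during inoculation as two-fold serial dilutions (final 100, 50, 25, 12.5 μg/mL). Cytopathic effect scored by microscopy after 24 h.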

[11] = system: Vero; assay: Antiviral activity against HSV-1 in vero cells; format: functional; conditions: Chlorocebus sabaeus, read-out: ED50; procedure, shortened: as §3
[12] = system: A549; assay: Cytotoxic concentration against A-549 tumor cells; Inactive at 10 ug/mL.; format: functional, cell-based; conditions: Homo sapiens; procedure, shortened: as §2

## CC(=O)Oc1cc(O)c2c(=O)cc(OC(C)=O)c3c4c(OC(C)=O)cc(=O)c5c(O)cc(OC(C)=O)c(c1c23)c54
[1]
  PKC: > 218 µM

## O=c1ccc2c3ccc(O)c4c(=O)ccc(c5ccc(O)c1c52)c43
[1]
  PKC: > 218 µM

## O=C(/C=C/c1ccccc1)Oc1cc2c3cc(OC(=O)/C=C/c4ccccc4)c(=O)c4cccc(c5cccc(c1=O)c52)c43
[2]
  EC50: 5.5 µg/mL (≈ 9.57 µM)
[3]
  EC50: 5.5 µg/mL (≈ 9.57 µM)
[4]
  PKC: > 40 µM

## O=c1cc2c3cc(O)c(O)c4cccc(c5cccc(c1=O)c52)c43
[5]
  PKC: 14 µM

## N=c1cc2c3cc(N)c(O)c4c(O)ccc(c5ccc(O)c(c1=O)c52)c43
[1]
  PKC: 95 µM

## CC(=O)Oc1cc2c3cc(OC(C)=O)c(=O)c4cccc(c5cccc(c1=O)c52)c43
[2]
  EC50: 0.54 µg/mL (≈ 1.36 µM)
[6]
  EC50: 560 µg/mL (≈ 1410 µM)
[7]
  EC50: 3840 µg/mL (≈ 9640 µM)
[8]
  EC50: 360 µg/mL (≈ 904 µM)
[9]
  EC50: 680 µg/mL (≈ 1710 µM)
[3]
  EC50: 50 µg/mL (≈ 126 µM)
[1]
  PKC: 82 µM

## O=c1cc(O)c2c3c(O)cc(O)c4c(=O)cc(O)c(c5c(O)cc(O)c1c52)c43
[1]
  PKC: > 218 µM

## O=c1cc(S(=O)(=O)[O-])c2c3c(S(=O)(=O)[O-])cc(O)c4c(=O)cc(S(=O)(=O)[O-])c(c5c(S(=O)(=O)[O-])cc(O)c1c52)c43.[Na+].[Na+].[Na+].[Na+]
[10]
  EC50: 10 µg/mL
[11]
  EC50: 2 µg/mL
[1]
  PKC: 200 µM and > 218 µM

## CC(=O)Oc1cc2c3cc(OC(C)=O)c(OC(C)=O)c4cccc(c5cccc(c1OC(C)=O)c52)c43
[6]
  EC50: 4160 µg/mL (≈ 8590 µM)
[7]
  EC50: 5410 µg/mL (≈ 11200 µM)
[8]
  EC50: 640 µg/mL (≈ 1320 µM)
[9]
  EC50: 610 µg/mL (≈ 1260 µM)
[3]
  EC50: 50 µg/mL (≈ 103 µM)
[1]
  PKC: > 218 µM

## COc1c2c3c4c(c(OC)c(=O)c5c(O)cc(OC)c(c6c(OC)cc(O)c(c1=O)c63)c54)[C@@H](C(C)=O)[C@@](C)(O)C2 (stereo in doubt; 2) [HYPOCRELLIN A]
[8]
  EC50: 390 µg/mL (≈ 714 µM)
[10]
  EC50: 5 µg/mL (≈ 9.15 µM)
[11]
  EC50: 5 µg/mL (≈ 9.15 µM)

## CCCCCCCCCCCCCCCCCC(=O)Oc1cc2c3cc(OC(=O)CCCCCCCCCCCCCCCCC)c(=O)c4cccc(c5cccc(c1=O)c52)c43
[2]
  EC50: 5.57 µg/mL (≈ 6.57 µM)
[4]
  PKC: > 40 µM

## COc1cc(C(=O)Oc2cc3c4cc(OC(=O)c5cc(OC)c(OC)c(OC)c5)c(=O)c5cccc(c6cccc(c2=O)c63)c54)cc(OC)c1OC
[4]
  PKC: > 40 µM

## N=c1cc2c3cc(N)c(O)c4cccc(c5cccc(c1=O)c52)c43
[1]
  PKC: > 218 µM

## CC(=O)Oc1ccc2c3ccc(OC(C)=O)c4c(=O)cc(OC(C)=O)c(c5c(OC(C)=O)cc(=O)c1c25)c43
[1]
  PKC: > 218 µM

## O=c1ccc2c3ccc(=O)c4cccc(c5cccc1c52)c43
[12]
  ED50: inactive
[8]
  EC50: 4350 µg/mL (≈ 15400 µM)
[9]
  EC50: 5210 µg/mL (≈ 18500 µM)
[3]
  EC50: 8.9 µg/mL (≈ 31.5 µM)
[1]
  PKC: > 218 µM

## COc1cc(O)c2c(=O)cc(OC)c3c4c(OC)cc(=O)c5c(O)cc(OC)c(c1c23)c54
[10]
  EC50: 15 µg/mL (≈ 34.5 µM)
[11]
  EC50: 3 µg/mL (≈ 6.91 µM)
[1]
  PKC: > 218 µM

## COc1c2c3c4c(c(OC)c(=O)c5c(O)cc(OC)c(c6c(OC)cc(O)c(c1=O)c63)c54)[C@@H](C(C)=O)[C@@](C)(O)C2 (stereo in doubt; 1)
[5]
  PKC: 44 µM

## COc1cc(C(=O)Oc2cc3c4cc(OC(=O)c5cc(OC)c(O)c(OC)c5)c(=O)c5cccc(c6cccc(c2=O)c63)c54)cc(OC)c1O
[4]
  PKC: > 40 µM

## CC(=O)/N=c1\ccc2c3ccc(NC(C)=O)c4c(=O)c(OC(C)=O)cc(c5cc(OC(C)=O)c(O)c1c25)c43
[1]
  PKC: 89 µM
